Laboratory results from ChEMBL document CHEMBL4382221, “First-in-class DAPK1/CSF1R dual inhibitors: Discovery of 3,5-dimethoxy-N-(4-(4-methoxyphenoxy)-2-((6-morpholinopyridin-3-yl)amino)pyrimidin-5-yl)benzamide as a potential anti-tauopathies agent” (Eur J Med Chem, 2019).
Each block holds one compound with its values, some of them ahead of it. Calls of active or inactive are those of the source. No cut-off for these calls is given here.

What was measured:
[1] = target: T1, Macrophage colony-stimulating factor 1 receptor (Homo sapiens, UniProt P07333); assay: Inhibition of human CSF1R at 10 uM using poly[Glu:Tyr] (4:1) as substrate after 120 mins in presence of 10 uM [gamma-33P]-ATP by filtration method relative to control
Summary of the method: (§1)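 Radiometric HotSpot assay measuring substrate phosphorylation directly, with 10 μM ATP. Single-dose screen at 10 μM in duplicate, reported as mean % inhibition from two independent experiments.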

[2] = target: T2, Death-associated protein kinase 1 (Homo sapiens, UniProt P53355); assay: Inhibition of human DAPK1 (1 to 363 residues) at 10 uM using KKLNRTLSFAEPG as substrate after 120 mins in presence of 10 uM [gamma-33P]-ATP by filtration method relative to control; summary of the method: as §1
Target sequence in this assay (P53355 whole entry, looked up, the tested form may be a part): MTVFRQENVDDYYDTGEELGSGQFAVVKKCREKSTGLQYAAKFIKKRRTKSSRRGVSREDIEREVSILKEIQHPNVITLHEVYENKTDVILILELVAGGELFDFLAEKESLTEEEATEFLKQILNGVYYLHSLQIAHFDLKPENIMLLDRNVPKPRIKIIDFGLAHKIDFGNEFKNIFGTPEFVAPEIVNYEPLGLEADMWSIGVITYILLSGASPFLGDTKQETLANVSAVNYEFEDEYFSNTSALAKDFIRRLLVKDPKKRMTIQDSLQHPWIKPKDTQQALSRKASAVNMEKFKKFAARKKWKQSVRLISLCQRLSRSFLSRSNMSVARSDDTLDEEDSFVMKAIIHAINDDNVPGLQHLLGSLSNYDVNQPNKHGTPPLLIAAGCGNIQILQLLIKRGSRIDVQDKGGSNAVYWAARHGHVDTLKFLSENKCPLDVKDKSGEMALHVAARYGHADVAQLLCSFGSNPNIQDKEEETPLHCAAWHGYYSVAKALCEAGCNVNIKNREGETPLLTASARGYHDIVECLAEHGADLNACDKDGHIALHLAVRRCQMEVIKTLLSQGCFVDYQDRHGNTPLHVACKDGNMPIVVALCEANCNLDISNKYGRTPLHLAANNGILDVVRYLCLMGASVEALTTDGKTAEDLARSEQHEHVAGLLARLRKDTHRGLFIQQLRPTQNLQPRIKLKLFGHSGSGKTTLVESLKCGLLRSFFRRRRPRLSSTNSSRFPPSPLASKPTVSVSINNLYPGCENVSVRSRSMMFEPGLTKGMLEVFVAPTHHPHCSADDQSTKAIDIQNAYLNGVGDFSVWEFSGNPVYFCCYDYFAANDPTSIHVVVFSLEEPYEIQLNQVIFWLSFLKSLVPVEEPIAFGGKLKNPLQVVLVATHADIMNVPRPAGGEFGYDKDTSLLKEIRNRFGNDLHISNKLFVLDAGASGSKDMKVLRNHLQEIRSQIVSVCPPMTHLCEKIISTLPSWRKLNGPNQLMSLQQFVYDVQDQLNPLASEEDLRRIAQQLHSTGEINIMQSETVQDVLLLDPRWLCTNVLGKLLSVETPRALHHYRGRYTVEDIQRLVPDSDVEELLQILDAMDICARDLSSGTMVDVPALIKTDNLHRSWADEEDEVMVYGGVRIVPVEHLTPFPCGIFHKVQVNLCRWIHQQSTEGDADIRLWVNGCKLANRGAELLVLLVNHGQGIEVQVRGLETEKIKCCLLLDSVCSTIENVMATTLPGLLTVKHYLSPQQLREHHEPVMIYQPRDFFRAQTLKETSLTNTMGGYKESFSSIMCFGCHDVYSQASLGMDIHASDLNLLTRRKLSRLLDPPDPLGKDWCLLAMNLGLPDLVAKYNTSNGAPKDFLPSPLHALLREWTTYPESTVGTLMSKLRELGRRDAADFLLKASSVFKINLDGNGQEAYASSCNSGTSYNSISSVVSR

[3] = target: T2, Death-associated protein kinase 1; assay: Inhibition of human DAPK1 (1 to 363 residues) using KKLNRTLSFAEPG as substrate after 120 mins in presence of 10 uM [gamma-33P]-ATP by filtration method
Summary of the method: (§2)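 Radiometric HotSpot assay with direct measurement of phosphorylated substrate at 10 μM ATP. IC50 was taken from a duplicate 10-dose series, 3-fold dilutions starting at 20 μM, reported as mean.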
Target sequence in this assay (P53355 whole entry, the tested form may be a part): as the sequence (P53355 whole entry, looked up, the tested form may be a part) above

[4] = target: T1, Macrophage colony-stimulating factor 1 receptor; assay: Inhibition of human CSF1R using poly[Glu:Tyr] (4:1) as substrate after 120 mins in presence of 10 uM [gamma-33P]-ATP by filtration method; summary of the method: as §2
[5] = target: T2, Death-associated protein kinase 1; assay: Inhibition of DAPK1 in HEK293 tau-BiFC cells assessed as reduction in forskolin-induced tau aggregation at 50 uM after 48 hrs by Hoechst staining based HCS analysis; type: cell-based
Summary of the method: (§3)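 HEK293 cells expressing tau-BiFC were exposed to compounds at 50, 10 and 1 μM with forskolin (30 μM) as the tau aggregation activator for 48 h. BiFC fluorescence intensity was quantified as the read-out. Data are mean ± SD.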
Target sequence in this assay (P53355 whole entry, looked up, the tested form may be a part): as above

[6] = target: T2, Death-associated protein kinase 1; assay: Inhibition of human DAPK1 (1 to 363 residues) at 20 uM using KKLNRTLSFAEPG as substrate after 120 mins in presence of 10 uM [gamma-33P]-ATP by filtration method relative to control
Summary of the method: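 Radiometric HotSpot kinase assay with 10 μM ATP. Compound tested at a single 20 μM concentration, reported as mean % inhibition from two independent experiments.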
Target sequence in this assay (P53355 whole entry, looked up, the tested form may be a part): as above

[7] = system: BV-2; assay: Anti-neuroinflammatory activity in mouse BV2 cells assessed as inhibition of LPS-stimulated NO production at 10 uM preincubated for 1 hr followed by LPS stimulation for 23 hrs by Griess reagent based assay relative to control; type: functional
Summary of the method: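 Mouse BV-2 microglia were stimulated with LPS, with or without compound at 10 μM, and NO production was measured. Values are means ± SD of five independent experiments.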

[8] = target: T2, Death-associated protein kinase 1; assay: Inhibition of DAPK1 in HEK293 tau-BiFC cells assessed as reduction in forskolin-induced tau aggregation at 10 uM after 48 hrs by Hoechst staining based HCS analysis; type: cell-based; summary of the method: as §3
Target sequence in this assay (P53355 whole entry, looked up, the tested form may be a part): as above

[9] = target: T2, Death-associated protein kinase 1; assay: Inhibition of human DAPK1 (1 to 363 residues) using KKLNRTLSFAEPG as substrate after 120 mins [gamma-33P]-ATP by filtration method; summary of the method: as §2
Target sequence in this assay (P53355 whole entry, the tested form may be a part): as the sequence (P53355 whole entry, looked up, the tested form may be a part) above

[10] = target: T1, Macrophage colony-stimulating factor 1 receptor; assay: Inhibition of human CSF1R using poly[Glu:Tyr] (4:1) as substrate after 120 mins in presence of 1 uM [gamma-33P]-ATP by filtration method
Summary of the method: (§4)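 CSF1R radiometric kinase assay with dose-response curves at 1, 10 and 100 μM ATP. IC50 was calculated at each ATP concentration, and Ki was derived.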

[11] = Effective permeability of the compound at 12.5 uM after 4 hrs by PAMPA; type: ADME; conditions: read-out: Peff
Summary of the method: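 BBB-PAMPA lipid membrane permeability was measured as effective permeability Pe (10^-6 cm/sec), with compound tested at 12.5 μM. Results are means ± SD of three independent experiments.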

[12] = Cytotoxicity against LPS-stimulated mouse BV2 cells assessed as cell viability at 10 uM after 24 hrs by MTT assay relative to control; type: cell-based, BV-2; conditions: read-out: Activity
Summary of the method: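 BV-2 cell viability was measured in the presence of compound together with LPS and expressed relative to control. Values are means ± SD of five independent experiments.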

[13] = target: Tyrosine-protein kinase Lck (Homo sapiens) (UniProt P06239); assay: Inhibition of human LCK at 10 uM using poly[Glu:Tyr] (4:1) as substrate after 120 mins [gamma-33P]-ATP by filtration method
Summary of the method: (§5)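 Radiometric kinase selectivity panel of 47 kinases, with compound at 10 μM. Data are means ± SD of two independent experiments.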

[14] = target: Proto-oncogene tyrosine-protein kinase Src (Homo sapiens) (UniProt P12931); assay: Inhibition of human c-SRC at 10 uM using poly[Glu:Tyr] (4:1) as substrate after 120 mins [gamma-33P]-ATP by filtration method; summary of the method: as §5
[15] = target: Tyrosine-protein kinase Lyn (Homo sapiens) (UniProt P07948); assay: Inhibition of human LYN at 10 uM using poly[Glu:Tyr] (4:1) as substrate after 120 mins [gamma-33P]-ATP by filtration method; summary of the method: as §5
[16] = target: Platelet-derived growth factor receptor beta (Homo sapiens) (UniProt P09619); assay: Inhibition of human PDGFRbeta at 10 uM using poly[Glu:Tyr] (4:1) as substrate after 120 mins [gamma-33P]-ATP by filtration method; summary of the method: as §5
[17] = target: Death-associated protein kinase 3 (Homo sapiens) (UniProt O43293); assay: Inhibition of human DAPK3 at 10 uM using KKLNRTLSFAEPG as substrate after 120 mins [gamma-33P]-ATP by filtration method; summary of the method: as §5
[18] = target: Calcium/calmodulin-dependent protein kinase type II subunit alpha (Homo sapiens) (UniProt Q9UQM7); assay: Inhibition of human CAMK2a at 10 uM using KKALRRQETVDAL as substrate after 120 mins [gamma-33P]-ATP by filtration method; summary of the method: as §5
[19] = target: T1, Macrophage colony-stimulating factor 1 receptor; assay: Inhibition of human CSF1R using poly[Glu:Tyr] (4:1) as substrate after 120 mins in presence of [gamma-33P]-ATP by filtration method
[20] = target: Voltage-gated inwardly rectifying potassium channel KCNH2 (Homo sapiens, UniProt Q12809); assay: Inhibition of red tracer binding to human ERG expressed in membranes preincubated for 10 to 15 mins followed by tracer addition measured after 3 hrs by fluorescence polarization assay
[21] = target: T2, Death-associated protein kinase 1; assay: Inhibition of DAPK1 in HEK293 tau-BiFC cells assessed as reduction in forskolin-induced tau aggregation after 48 hrs by Hoechst staining based HCS analysis; type: cell-based
Summary of the method: (§6)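 HEK293 tau-BiFC cells were given forskolin (30 μM) and compound in a 5-dose series (1, 2, 4, 8, 16 μM) for 48 h. BiFC fluorescence was quantified and a cellular IC50 was derived from the series.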
Target sequence in this assay (P53355 whole entry, the tested form may be a part): as the sequence (P53355 whole entry, looked up, the tested form may be a part) above

[22] = target: Death-associated protein kinase 2 (Homo sapiens) (UniProt Q9UIK4); assay: Inhibition of human DAPK2 at 10 uM using KKLNRTLSFAEPG as substrate after 120 mins [gamma-33P]-ATP by filtration method; summary of the method: as §5
[23] = target: T2, Death-associated protein kinase 1; assay: Inhibition of DAPK1 in HEK293 tau-BiFC cells assessed as reduction in forskolin-induced tau aggregation at 16 uM after 48 hrs by Hoechst staining based HCS analysis relative to control; type: cell-based; summary of the method: as §6
Target sequence in this assay (P53355 whole entry, looked up, the tested form may be a part): as above

[24] = target: T2, Death-associated protein kinase 1; assay: Inhibition of human DAPK1 (1 to 363 residues) using KKLNRTLSFAEPG as substrate after 120 mins in presence of 100 uM [gamma-33P]-ATP by filtration method
Summary of the method: (§7)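 Dose-response curves were run at 1, 10 and 100 μM ATP, giving an IC50 at each ATP level; Ki was calculated.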
Target sequence in this assay (P53355 whole entry, the tested form may be a part): as the sequence (P53355 whole entry, looked up, the tested form may be a part) above

[25] = target: Platelet-derived growth factor receptor alpha (Homo sapiens) (UniProt P16234); assay: Inhibition of human PDGFRalpha at 10 uM using poly[Glu:Tyr] (4:1) as substrate after 120 mins [gamma-33P]-ATP by filtration method; summary of the method: as §5
[26] = target: Serine/threonine-protein kinase pim-1 (Homo sapiens) (UniProt P11309); assay: Inhibition of human PIM1 at 10 uM using KKRNRTLTK as substrate after 120 mins [gamma-33P]-ATP by filtration method; summary of the method: as §5
[27] = target: Leucine-rich repeat serine/threonine-protein kinase 2 (Homo sapiens) (UniProt Q5S007); assay: Inhibition of human LRRK2 at 10 uM using RLGRDKYKTLRQIRQ as substrate after 120 mins [gamma-33P]-ATP by filtration method; summary of the method: as §5
[28] = target: T3, Serine/threonine-protein kinase 17A (Homo sapiens) (UniProt Q9UEE5); assay: Inhibition of human DRAK1 at 10 uM using KKLNRTLSFAEPG as substrate after 120 mins [gamma-33P]-ATP by filtration method; summary of the method: as §5
T3 sequence (whole entry): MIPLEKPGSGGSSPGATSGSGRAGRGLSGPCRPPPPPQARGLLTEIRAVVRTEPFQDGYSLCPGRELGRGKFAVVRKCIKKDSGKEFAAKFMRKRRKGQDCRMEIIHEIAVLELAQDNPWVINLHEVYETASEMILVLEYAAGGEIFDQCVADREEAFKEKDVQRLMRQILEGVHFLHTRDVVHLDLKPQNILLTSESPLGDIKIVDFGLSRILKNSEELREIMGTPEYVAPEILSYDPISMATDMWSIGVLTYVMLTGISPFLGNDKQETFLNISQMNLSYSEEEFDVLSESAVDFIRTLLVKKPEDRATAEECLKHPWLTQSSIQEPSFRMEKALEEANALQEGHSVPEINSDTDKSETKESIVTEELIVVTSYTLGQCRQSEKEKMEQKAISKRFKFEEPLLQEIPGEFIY

[29] = target: T1, Macrophage colony-stimulating factor 1 receptor; assay: Inhibition of human CSF1R using poly[Glu:Tyr] (4:1) as substrate after 120 mins in presence of 100 uM [gamma-33P]-ATP by filtration method; summary of the method: as §4
[30] = target: T2, Death-associated protein kinase 1; assay: Inhibition of human DAPK1 (1 to 363 residues) using KKLNRTLSFAEPG as substrate after 120 mins in presence of 1 uM [gamma-33P]-ATP by filtration method; summary of the method: as §7
Target sequence in this assay (P53355 whole entry, the tested form may be a part): as the sequence (P53355 whole entry, looked up, the tested form may be a part) above

[31] = target: T2, Death-associated protein kinase 1; assay: Inhibition of DAPK1 in HEK293 tau-BiFC cells assessed as reduction in forskolin-induced tau aggregation at 1 to 50 uM after 48 hrs by Hoechst staining based HCS analysis; type: cell-based; summary of the method: as §3
Target sequence in this assay (P53355 whole entry, looked up, the tested form may be a part): as the sequence (P53355 whole entry, looked up, the tested form may be a part) above

[32] = Effective permeability of the compound at 50 uM after 4 hrs by PAMPA; type: ADME; conditions: read-out: Peff
Summary of the method: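 Parallel artificial membrane permeability assay across a BBB-PAMPA lipid membrane, reporting effective permeability (Pe) in 10^-6 cm/sec. […] Pe above 0.4 was taken as highly permeable, and above 10 as highly CNS bioavailable.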

T1 sequence (P07333 whole entry): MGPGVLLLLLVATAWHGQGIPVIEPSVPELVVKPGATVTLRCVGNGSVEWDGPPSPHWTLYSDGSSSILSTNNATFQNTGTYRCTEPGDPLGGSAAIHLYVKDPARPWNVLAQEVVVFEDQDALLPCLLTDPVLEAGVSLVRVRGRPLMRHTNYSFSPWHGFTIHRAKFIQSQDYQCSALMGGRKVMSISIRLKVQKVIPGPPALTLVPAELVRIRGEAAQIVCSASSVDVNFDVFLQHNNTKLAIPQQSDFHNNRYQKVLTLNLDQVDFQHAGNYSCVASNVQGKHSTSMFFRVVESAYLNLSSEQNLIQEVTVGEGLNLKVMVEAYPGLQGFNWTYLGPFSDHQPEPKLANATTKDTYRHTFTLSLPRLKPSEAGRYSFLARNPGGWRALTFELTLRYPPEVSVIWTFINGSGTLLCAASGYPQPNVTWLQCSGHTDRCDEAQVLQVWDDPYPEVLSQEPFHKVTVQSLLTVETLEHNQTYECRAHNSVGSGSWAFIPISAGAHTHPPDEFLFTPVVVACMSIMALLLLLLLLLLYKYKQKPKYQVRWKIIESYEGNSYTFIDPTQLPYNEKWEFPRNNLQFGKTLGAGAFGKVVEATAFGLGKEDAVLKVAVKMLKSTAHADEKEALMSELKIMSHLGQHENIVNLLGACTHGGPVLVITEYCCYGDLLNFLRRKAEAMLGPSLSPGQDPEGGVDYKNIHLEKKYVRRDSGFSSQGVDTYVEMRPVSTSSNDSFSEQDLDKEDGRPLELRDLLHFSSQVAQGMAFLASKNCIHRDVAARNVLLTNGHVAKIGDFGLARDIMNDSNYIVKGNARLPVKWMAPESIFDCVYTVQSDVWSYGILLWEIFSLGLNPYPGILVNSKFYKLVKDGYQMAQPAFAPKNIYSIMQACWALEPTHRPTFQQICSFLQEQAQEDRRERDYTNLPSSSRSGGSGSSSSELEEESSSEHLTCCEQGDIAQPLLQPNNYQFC
Sequence of Proto-oncogene tyrosine-protein kinase Src (Homo sapiens) (P12931 2-536 limits assumed): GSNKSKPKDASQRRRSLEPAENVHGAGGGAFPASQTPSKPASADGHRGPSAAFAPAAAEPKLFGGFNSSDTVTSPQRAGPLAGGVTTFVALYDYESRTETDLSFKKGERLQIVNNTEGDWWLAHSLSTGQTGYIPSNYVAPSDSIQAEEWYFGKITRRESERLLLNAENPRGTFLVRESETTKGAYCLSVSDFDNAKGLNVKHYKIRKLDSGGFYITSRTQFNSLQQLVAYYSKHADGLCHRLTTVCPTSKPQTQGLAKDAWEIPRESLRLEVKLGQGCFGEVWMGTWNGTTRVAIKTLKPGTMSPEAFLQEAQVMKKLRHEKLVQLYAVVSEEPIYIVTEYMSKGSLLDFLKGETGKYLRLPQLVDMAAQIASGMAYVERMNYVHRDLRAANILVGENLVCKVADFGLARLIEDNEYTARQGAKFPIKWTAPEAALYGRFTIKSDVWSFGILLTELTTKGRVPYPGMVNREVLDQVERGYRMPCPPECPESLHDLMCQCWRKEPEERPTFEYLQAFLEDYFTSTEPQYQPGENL
Sequence of Serine/threonine-protein kinase pim-1 (Homo sapiens) (P11309 whole entry, looked up): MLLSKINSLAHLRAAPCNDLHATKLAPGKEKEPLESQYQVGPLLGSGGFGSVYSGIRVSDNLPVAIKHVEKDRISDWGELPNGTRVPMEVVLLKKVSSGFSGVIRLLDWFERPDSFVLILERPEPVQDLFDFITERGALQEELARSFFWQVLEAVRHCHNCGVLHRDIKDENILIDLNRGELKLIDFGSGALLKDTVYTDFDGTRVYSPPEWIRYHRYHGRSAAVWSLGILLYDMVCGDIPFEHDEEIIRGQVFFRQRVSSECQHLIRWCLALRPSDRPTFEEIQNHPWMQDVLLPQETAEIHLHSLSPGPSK

inhibition [1]: 91.8%
IC50 [4]: 0.78 µM
Compound: COc1ccc(Oc2nc(Nc3ccc(N4CCOCC4)cc3)ncc2NC(=O)c2cccc(OC)c2)cc1
inhibition [2]: 75.1%
IC50 [3]: 7.44 µM
inhibition [5]: Active

inhibition [1]: 65%
IC50 [4]: 4.42 µM
Compound: COc1ccc(Oc2nc(Nc3ccc(N4CCOCC4)cc3)ncc2NC(N)=O)cc1
inhibition [6]: 10.8%

inhibition [1]: 95.3%
IC50 [4]: 0.12 µM
Compound: COc1ccc(Oc2nc(Nc3ccc(N4CCOCC4)cc3)ncc2NC(=O)c2cc(OC)cc(OC)c2)cc1
inhibition [6]: 66%
inhibition [7]: inactive
inhibition [8]: inactive
IC50 [3]: 2.77 µM
inhibition [5]: Active

IC50 [10]: 0.069 µM
Papp at 4 h, 12.5 µM [11]: 57 ×10⁻⁶ cm/s
inhibition [13]: Active
inhibition [14]: Active
inhibition [15]: Active
inhibition [16]: inactive
inhibition [18]: inactive
inhibition [1]: 77.9%
Ki [19]: 0.129 µM
inhibition [25]: inactive
IC50 [4]: 0.15 µM
inhibition [26]: inactive
inhibition [27]: inactive
inhibition [28]: inactive
IC50 [29]: 0.273 µM
Compound: COc1ccc(Oc2nc(Nc3ccc(N4CCOCC4)nc3)ncc2NC(=O)c2cc(OC)cc(OC)c2)cc1
Ki [9]: 0.581 µM
viability at 24 h, 10 µM [12]: > 92%
inhibition at 10 µM [7]: 55%
inhibition [17]: inactive
inhibition [8]: Active
IC50 [20]: 17.1 µM
inhibition [2]: 66.2%
IC50 [3]: 1.25 µM
IC50 [21]: 5 µM
inhibition [22]: inactive
inhibition [23]: 100%
IC50 [24]: 0.92 µM
inhibition [5]: Active
IC50 [30]: 2.89 µM

inhibition [1]: 59.6%
Compound: NC(=O)Nc1cnc(Nc2ccc(N3CCOCC3)cc2)nc1Oc1ccc(C(F)(F)F)cc1
inhibition [6]: 44.9%
IC50 [3]: 14.3 µM
inhibition [31]: inactive

Compound: CC(=O)[C@H]1CC[C@H]2[C@@H]3CCC4=CC(=O)CC[C@]4(C)[C@H]3CC[C@]12C [PROGESTERONE]
Papp at 4 h, 50 µM [32]: 33.3 ×10⁻⁶ cm/s
